Test results reported in ChEMBL document CHEMBL1151765, “Rational design of substituted diarylureas: a scaffold for binding to G-quadruplex motifs” (J Med Chem, 2008).
The source made the active and inactive calls. No cut-off for these calls is given here.

How the values were obtained:
[1] = Stabilization of d[AGAG3AG2GCGCTG3AG2AG3GCT] sequence of c-kit1 G-quadruplex DNA assessed as change in melting temperature at 1 uM by FRET assay
In short: (§1)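 Dual-labelled FAM/TAMRA oligos at 400nM in 60mM KCl potassium cacodylate buffer, pH 7.4, heated to 85 °C for 10 min, then cooled. Ligand added to 1µM; buffer alone as negative control. Excitation 450–495nm, emission read at 515–545nm every 0.5 °C from 30–100 °C. ΔTm is ligand Tm minus control Tm, from four experiments ± maximum sd; c-kit1 curves fitted to sigmoids.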

[2] = Stabilization of d[G3(T2AG3)3] sequence of F21T telomeric G-quadruplex DNA assessed as change in melting temperature at 1 uM by FRET assay
In short: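 Dual-labelled oligo (5′-FAM, 3′-TAMRA) at 400nM in FRET buffer (60mM KCl, K cacodylate, pH 7.4), heated to 85 °C for 10 min, cooled to room temperature. Ligand added from DMSO dilution. Excitation 450–495nm, emission 515–545nm, read every 0.5 °C from 30–100 °C. ΔTm from four experiments: averaged ligand Tm minus averaged buffer-control Tm, ± maximum sd.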

[3] = Stabilization of d[C3G3CG3CGCGAG3AG4AG2] sequence of c-kit2 G-quadruplex DNA assessed as change in melting temperature at 1 uM by FRET assay; in short: as §1
[4] = Stabilization of d[G3(T2AG3)3] sequence of F21T telomeric G-quadruplex DNA assessed as change in melting temperature at 1 uM by FRET assay relative to BRACO-19 in presence of calf thymus DNA
In short: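 F21T FRET melting with ligand at 1µM in the presence of calf thymus DNA competitor at increasing bp concentrations. Retained stabilization, from three experiments, normalized to the ligand's ΔTm with no competitor (100%) ± normalized sd.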

Homo sapiens = species on record: Homo sapiens; test: Binding affinity to biotin-labeled human telomeric d[AG3(T2AG3)3] sequence by surface plasmon resonance analysis
In short: (§2)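 Streptavidin chip with 5′-biotinylated DNA immobilized to 350-400 RU; blank reference flow cell. Run in 10mM HEPES, 100mM KCl, 3mM EDTA, P20 surfactant, pH 7.3, 25°C. Ligand 1nM to 10µM (from 20mM DMSO stock) injected at 50µl/min for 5–10 min to steady state, then 10 min buffer dissociation; glycine pH 2.0 regeneration between cycles.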

[5] = Binding affinity to biotin-labeled d[(AG3)2CGCTG3AG2AG3] sequence of c-kit1 G-quadruplex DNA by surface plasmon resonance analysis; in short: as §2
[6] = Binding affinity to biotin-labeled d[(CG3)2CGCGAG3AG4] sequence of c-kit2 G-quadruplex DNA by surface plasmon resonance analysis; in short: as §2
[7] = Binding affinity to biotin-labeled d[(AG3TG4)2A] sequence of c-myc G-quadruplex DNA by surface plasmon resonance analysis; in short: as §2
[8] = Binding affinity to biotin-labeled d[CGA2T2CGTCTC2GA2T2CG] sequence of duplex DNA by surface plasmon resonance analysis; in short: as §2
[9] = Selectivity ratio of equilibrium binding constant K for human telomeric d[AG3(T2AG3)3] sequence to equilibrium binding constant K for d[CGA2T2CGTCTC2GA2T2CG] sequence of duplex DNA
[10] = Selectivity ratio of equilibrium binding constant K for d[(AG3)2CGCTG3AG2AG3] sequence of c-kit1 G-quadruplex DNA to equilibrium binding constant K for d[CGA2T2CGTCTC2GA2T2CG] sequence of duplex DNA
[11] = Selectivity ratio of equilibrium binding constant K for d[(CG3)2CGCGAG3AG4] sequence of c-kit2 G-quadruplex DNA to equilibrium binding constant K for d[CGA2T2CGTCTC2GA2T2CG] sequence of duplex DNA
[12] = Selectivity ratio of equilibrium binding constant K for d[(AG3TG4)2A] sequence of c-myc G-quadruplex DNA to equilibrium binding constant K for d[CGA2T2CGTCTC2GA2T2CG] sequence of duplex DNA
[13] = target: T1, Telomerase reverse transcriptase (Homo sapiens, UniProt O14746); test: Inhibition of telomerase by TRAP-LIG assay
[14] = target: T1, Telomerase reverse transcriptase; test: Inhibition of telomerase at 50 uM by TRAP-LIG assay relative to control
MCF7 [15] = test: Cytotoxicity against human MCF7 cells after 96 hrs by SRB assay; assay type: functional, cell-based; details: MCF7, 96 h
A549 [16] = test: Cytotoxicity against human A549 cells after 96 hrs by SRB assay; assay type: functional, cell-based; details: A549, 96 h
[17] = Cytotoxicity against human WI38 cells after 96 hrs by SRB assay; assay type: cell-based; details: WI-38, 96 h
A549 [18] = test: Selectivity ratio of IC50 for human A549 cells to IC50 for human WI38 cells
MCF7 [19] = test: Cytotoxicity against human MCF7 cells assessed as population doubling at 3.50 uM after 1 week […] relative to control; assay type: functional
In short: (§3)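 MCF7 cells (1×10^5) treated with sub-cytotoxic ligand concentrations for 1 week, biweekly dosing. Cells counted by haemocytometer; population doublings n = (log Pn – log P0)/log2. Values normalized to vehicle control (100%) ± sd, two independent concentrations per ligand.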

MCF7 [20] = test: Cytotoxicity against human MCF7 cells assessed as population doubling at 7 uM after 1 week […] relative to control; assay type: functional; in short: as §3
MCF7 [21] = test: Cytotoxicity against human MCF7 cells assessed as cell senescence at 3.5 uM after 1 week by beta-galactosidase assay; assay type: functional
[22] = Stabilization of d[(TA)2GC(TA)2T6(TA)2]GC(TA)2 sequence of duplex DNA assessed as change in melting temperature at 1 uM by FRET assay; in short: as §1
MCF7 [23] = test: Selectivity ratio of IC50 for human MCF7 cells to IC50 for human WI38 cells
MCF7 [24] = test: Cytotoxicity against human MCF7 cells assessed as population doubling at 1 uM after 1 week […] relative to control; assay type: functional; in short: as §3
MCF7 [25] = test: Cytotoxicity against human MCF7 cells assessed as population doubling at 2 uM after 1 week […] relative to control; assay type: functional; in short: as §3
MCF7 [26] = test: Cytotoxicity against human MCF7 cells assessed as cell senescence at 1 uM after 1 week by beta-galactosidase assay; assay type: functional
MCF7 [27] = test: Cytotoxicity against human MCF7 cells assessed as cell senescence at 2 uM after 1 week by beta-galactosidase assay; assay type: functional
MCF7 [28] = test: Cytotoxicity against human MCF7 cells assessed as population doubling at 1.75 uM after 1 week […] relative to control; assay type: functional; in short: as §3
MCF7 [29] = test: Cytotoxicity against human MCF7 cells assessed as population doubling at 2.25 uM after 1 week […] relative to control; assay type: functional; in short: as §3
MCF7 [30] = test: Cytotoxicity against human MCF7 cells assessed as cell senescence at 1.75 uM after 1 week by beta-galactosidase assay; assay type: functional
MCF7 [31] = test: Cytotoxicity against human MCF7 cells assessed as cell senescence at 2.25 uM after 1 week by beta-galactosidase assay; assay type: functional
MCF7 [32] = test: Cytotoxicity against human MCF7 cells assessed as population doubling at 5 uM after 1 week […] relative to control; assay type: functional; in short: as §3
MCF7 [33] = test: Cytotoxicity against human MCF7 cells assessed as population doubling at 10 uM after 1 week […] relative to control; assay type: functional; in short: as §3
MCF7 [34] = test: Cytotoxicity against human MCF7 cells assessed as cell senescence at 5 uM after 1 week by beta-galactosidase assay; assay type: functional
MCF7 [35] = test: Cytotoxicity against human MCF7 cells assessed as cell senescence at 10 uM after 1 week by beta-galactosidase assay; assay type: functional

T1 sequence (O14746 whole entry): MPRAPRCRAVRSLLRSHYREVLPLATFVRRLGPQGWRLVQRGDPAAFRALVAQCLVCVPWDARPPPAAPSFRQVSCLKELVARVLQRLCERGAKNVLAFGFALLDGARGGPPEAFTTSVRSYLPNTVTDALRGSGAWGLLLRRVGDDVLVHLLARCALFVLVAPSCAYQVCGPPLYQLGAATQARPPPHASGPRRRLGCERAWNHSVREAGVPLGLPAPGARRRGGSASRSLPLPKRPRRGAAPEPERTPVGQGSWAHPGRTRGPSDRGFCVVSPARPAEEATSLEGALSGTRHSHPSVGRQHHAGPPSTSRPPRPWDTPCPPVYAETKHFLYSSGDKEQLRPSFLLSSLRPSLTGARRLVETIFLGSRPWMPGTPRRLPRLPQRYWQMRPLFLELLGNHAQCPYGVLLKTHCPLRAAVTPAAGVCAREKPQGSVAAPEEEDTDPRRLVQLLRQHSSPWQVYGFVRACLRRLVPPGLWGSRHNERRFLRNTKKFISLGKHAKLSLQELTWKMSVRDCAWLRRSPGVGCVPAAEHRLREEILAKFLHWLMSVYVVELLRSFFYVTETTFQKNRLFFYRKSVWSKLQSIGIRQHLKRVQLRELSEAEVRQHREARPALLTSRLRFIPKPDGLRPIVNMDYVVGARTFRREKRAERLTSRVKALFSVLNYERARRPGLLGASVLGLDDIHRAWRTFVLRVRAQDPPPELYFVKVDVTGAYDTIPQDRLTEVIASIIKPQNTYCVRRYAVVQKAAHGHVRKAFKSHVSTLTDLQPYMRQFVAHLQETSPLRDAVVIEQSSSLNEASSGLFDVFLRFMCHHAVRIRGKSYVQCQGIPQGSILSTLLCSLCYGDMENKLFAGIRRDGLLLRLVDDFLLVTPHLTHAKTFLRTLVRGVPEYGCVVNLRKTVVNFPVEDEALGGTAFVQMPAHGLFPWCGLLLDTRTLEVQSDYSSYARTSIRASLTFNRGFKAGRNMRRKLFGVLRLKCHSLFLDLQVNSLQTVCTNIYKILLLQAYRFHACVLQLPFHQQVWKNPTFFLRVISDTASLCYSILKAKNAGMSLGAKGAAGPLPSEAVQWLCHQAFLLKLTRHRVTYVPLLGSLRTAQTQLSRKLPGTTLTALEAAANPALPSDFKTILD

## O=C(CCCN1CCCC1)Nc1ccc(NC(=O)c2cccc(NC(=O)Nc3cccc(C(=O)Nc4ccc(NC(=O)CCCN5CCCC5)cc4)c3)c2)cc1
[1]
  change in melting temperature (ΔTm): 10.1 °C
[2]
  change in melting temperature (ΔTm): 12 °C
[3]
  change in melting temperature (ΔTm): 17.1 °C
[4]
  Activity: Active
Homo sapiens
  KA: 0.4 ×10⁶ /M
[5]
  KA: 0.4 ×10⁶ /M
[6]
  KA: 3.1 ×10⁶ /M
[7]
  KA: 0.9 ×10⁶ /M
[8]
  KA: < 1 ×10³ /M
[9]
  Selectivity ratio: > 400
[10]
  Selectivity ratio: > 400
[11]
  Selectivity ratio: > 400
[12]
  Selectivity ratio: > 400
[13]
  EC50: > 50 µM
[14]
  inhibition: 36%
MCF7 [15]
  IC50: 11.1 µM
A549 [16]
  IC50: > 50 µM
[17]
  IC50: > 50 µM
A549 [18]
  Ratio IC50: 1
MCF7 [19]
  Activity: 96%
MCF7 [20]
  Activity: 81.5%
MCF7 [21]
  Activity: 1.6%

## O=C(CCN1CCCC1)Nc1cccc(NC(=O)c2ccc(NC(=O)Nc3ccc(C(=O)Nc4cccc(NC(=O)CCN5CCCC5)c4)cc3)cc2)c1
[1]
  change in melting temperature (ΔTm): 0.5 °C
[2]
  change in melting temperature (ΔTm): 5.1 °C
[3]
  change in melting temperature (ΔTm): 7.5 °C
[22]
  change in melting temperature (ΔTm): 4.9 °C
MCF7 [15]
  IC50: 3.2 µM
A549 [16]
  IC50: 4.3 µM
[17]
  IC50: > 50 µM
MCF7 [23]
  Ratio IC50: 15.6
A549 [18]
  Ratio IC50: 11.6
MCF7 [24]
  Activity: 82.9%
MCF7 [25]
  Activity: 44%
MCF7 [26]
  Activity: 3%
MCF7 [27]
  Activity: 4.1%

## O=C(CCN1CCCC1)Nc1ccc(NC(=O)c2cccc(NC(=O)Nc3cccc(C(=O)Nc4ccc(NC(=O)CCN5CCCC5)cc4)c3)c2)cc1
[1]
  change in melting temperature (ΔTm): 10.2 °C
[2]
  change in melting temperature (ΔTm): 13.5 °C
[3]
  change in melting temperature (ΔTm): 18.7 °C
[22]
  change in melting temperature (ΔTm): 0.4 °C
[4]
  Activity: Active
Homo sapiens
  KA: 1.1 ×10⁶ /M
[5]
  KA: 1.4 ×10⁶ /M
[6]
  KA: 5 ×10⁶ /M
[7]
  KA: 2.1 ×10⁶ /M
[8]
  KA: < 1 ×10³ /M
[9]
  Selectivity ratio: > 400
[10]
  Selectivity ratio: > 400
[11]
  Selectivity ratio: > 400
[12]
  Selectivity ratio: > 400
[13]
  EC50: > 50 µM
[14]
  inhibition: 6%
MCF7 [15]
  IC50: 2.6 µM
A549 [16]
  IC50: 5.3 µM
[17]
  IC50: 7.5 µM
MCF7 [24]
  Activity: 110.4%
MCF7 [28]
  Activity: 109.6%
MCF7 [29]
  Activity: 66.5%
MCF7 [30]
  Activity: 3.1%
MCF7 [31]
  Activity: 2.4%

## O=C(CN1CCCC1)Nc1ccc(NC(=O)c2cccc(NC(=O)Nc3cccc(C(=O)Nc4ccc(NC(=O)CN5CCCC5)cc4)c3)c2)cc1
[1]
  change in melting temperature (ΔTm): 3.6 °C
[2]
  change in melting temperature (ΔTm): 7.9 °C
[3]
  change in melting temperature (ΔTm): 11.3 °C
[4]
  Activity: Active
Homo sapiens
  KA: 1.4 ×10⁶ /M
[5]
  KA: 2.1 ×10⁶ /M
[6]
  KA: 5.1 ×10⁶ /M
[7]
  KA: 14 ×10⁶ /M
[8]
  KA: < 1 ×10³ /M
[9]
  Selectivity ratio: > 400
[10]
  Selectivity ratio: > 400
[11]
  Selectivity ratio: > 400
[12]
  Selectivity ratio: > 400
[13]
  EC50: > 50 µM
[14]
  inhibition: 21%
MCF7 [15]
  IC50: 14.4 µM
A549 [16]
  IC50: > 50 µM
[17]
  IC50: 16.4 µM
A549 [18]
  Ratio IC50: 0.3
MCF7 [32]
  Activity: 92.2%
MCF7 [33]
  Activity: 73.1%
MCF7 [34]
  Activity: 1%
MCF7 [35]
  Activity: 1.7%
